According to ChEMBL document CHEMBL1134538, “Peptide folding induces high and selective affinity of a linear and small beta-peptide to the human somatostatin receptor 4” (J Med Chem, 2001):
Positions of bridges follow the written chain, without caps; N, C: chain ends. Non-standard residues stand in square brackets, D forms with d. Residues, ends and D or L forms follow the SMILES beside them. *: point of attachment. Threoninol(2S,3R) = C[C@@H](O)[C@H](CO)N*

Key:
Format in all cases: cell-based
[1] = target: Somatostatin receptor type 5 (Homo sapiens) (UniProt P35346); assay: Binding assay at human somatostatin receptor 5 (hsst5) expressed in CCL-39 cells using LTT-CST-14-(Tyr10) as radioligand.
Somatostatin receptor type 5 (Homo sapiens), sequence (P35346 whole entry): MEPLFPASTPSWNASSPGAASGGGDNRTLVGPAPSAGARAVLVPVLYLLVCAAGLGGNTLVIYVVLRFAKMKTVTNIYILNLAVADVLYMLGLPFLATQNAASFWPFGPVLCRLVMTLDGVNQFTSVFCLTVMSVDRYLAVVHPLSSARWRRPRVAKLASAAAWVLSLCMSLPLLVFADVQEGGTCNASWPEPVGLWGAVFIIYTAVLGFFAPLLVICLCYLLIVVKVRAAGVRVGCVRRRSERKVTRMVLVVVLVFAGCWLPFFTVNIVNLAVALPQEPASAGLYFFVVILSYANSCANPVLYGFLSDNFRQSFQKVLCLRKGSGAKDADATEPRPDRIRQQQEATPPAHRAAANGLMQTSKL
Summary of the method: (§1)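 Chinese hamster lung fibroblast CCL39 cells stably expressing each hsst receptor; crude membrane homogenates in 10 mM HEPES pH 7.5, 0.5% BSA, 5 mM MgCl2, 5 mg/mL bacitracin. Vacuum filtration, bound radioactivity counted. Triplicate curves fitted by nonlinear regression; pKD reported.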

[2] = target: Somatostatin receptor type 1 (Homo sapiens) (UniProt P30872); assay: Binding assay at human somatostatin receptor 1 (hsst1) expressed in CCL-39 cells using LTT-CST-14-(Tyr10) as radioligand.
Somatostatin receptor type 1 (Homo sapiens), sequence (P30872 whole entry): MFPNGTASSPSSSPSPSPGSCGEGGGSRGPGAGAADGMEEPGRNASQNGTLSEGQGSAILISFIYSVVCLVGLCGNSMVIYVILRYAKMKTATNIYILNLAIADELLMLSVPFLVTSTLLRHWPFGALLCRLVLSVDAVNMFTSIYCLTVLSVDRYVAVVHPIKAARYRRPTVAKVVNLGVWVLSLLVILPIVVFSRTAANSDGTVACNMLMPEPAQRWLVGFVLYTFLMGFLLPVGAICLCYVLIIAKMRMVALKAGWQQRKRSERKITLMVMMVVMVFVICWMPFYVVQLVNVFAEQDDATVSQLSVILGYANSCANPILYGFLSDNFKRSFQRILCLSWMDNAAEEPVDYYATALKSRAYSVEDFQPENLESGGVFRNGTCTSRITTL
Summary of the method: as §1, with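 “bacitracin. Competition against 25-50 pM [125I][Tyr10]CST14; 1 µM SRIF14 defines nonspecific binding.” for “bacitracin.”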

[3] = target: Somatostatin receptor type 3 (Homo sapiens) (UniProt P32745); assay: Binding assay at human somatostatin receptor 3 (hsst3) expressed in CCL-39 cells using LTT-CST-14-(Tyr10) as radioligand.
Somatostatin receptor type 3 (Homo sapiens), sequence (P32745 whole entry): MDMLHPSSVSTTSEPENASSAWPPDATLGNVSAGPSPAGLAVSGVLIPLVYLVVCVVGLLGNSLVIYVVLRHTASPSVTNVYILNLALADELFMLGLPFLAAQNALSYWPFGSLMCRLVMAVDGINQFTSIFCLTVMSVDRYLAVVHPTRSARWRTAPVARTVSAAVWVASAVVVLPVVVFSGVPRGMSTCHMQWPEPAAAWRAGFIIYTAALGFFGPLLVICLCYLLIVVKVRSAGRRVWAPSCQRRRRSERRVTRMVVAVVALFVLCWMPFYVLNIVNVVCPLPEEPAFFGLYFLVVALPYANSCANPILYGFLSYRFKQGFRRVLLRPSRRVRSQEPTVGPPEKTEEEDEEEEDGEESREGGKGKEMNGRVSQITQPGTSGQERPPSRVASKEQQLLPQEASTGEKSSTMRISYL
Summary of the method: as §1, with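 “bacitracin. Competition against 25-50 pM [125I][Tyr10]CST14; 1 µM SRIF14 defines nonspecific binding.” for “bacitracin.”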

[4] = target: Somatostatin receptor type 4 (Homo sapiens) (UniProt P31391); assay: Binding assay at human somatostatin receptor 4 (hsst4) expressed in CCL-39 cells using LTT-CST-14-(Tyr10) as radioligand.; summary of the method: as §1
Somatostatin receptor type 4 (Homo sapiens), sequence (P31391 whole entry): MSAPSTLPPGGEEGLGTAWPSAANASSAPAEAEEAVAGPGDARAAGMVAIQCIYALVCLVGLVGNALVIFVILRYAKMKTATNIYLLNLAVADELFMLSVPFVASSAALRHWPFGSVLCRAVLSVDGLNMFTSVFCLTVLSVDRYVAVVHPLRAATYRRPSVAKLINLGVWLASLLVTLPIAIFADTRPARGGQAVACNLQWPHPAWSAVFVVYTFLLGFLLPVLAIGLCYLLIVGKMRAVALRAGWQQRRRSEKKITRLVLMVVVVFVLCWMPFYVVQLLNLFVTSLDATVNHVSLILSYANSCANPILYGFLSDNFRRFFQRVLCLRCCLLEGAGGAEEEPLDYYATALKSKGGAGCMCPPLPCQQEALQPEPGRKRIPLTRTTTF

[5] = target: Somatostatin receptor type 2 (Homo sapiens) (UniProt P30874); assay: Binding assay at human somatostatin receptor 2 (hsst2) expressed in CCL-39 cells using LTT-CST-14-(Tyr10) as radioligand.; summary of the method: as §1
Somatostatin receptor type 2 (Homo sapiens), sequence (P30874 whole entry): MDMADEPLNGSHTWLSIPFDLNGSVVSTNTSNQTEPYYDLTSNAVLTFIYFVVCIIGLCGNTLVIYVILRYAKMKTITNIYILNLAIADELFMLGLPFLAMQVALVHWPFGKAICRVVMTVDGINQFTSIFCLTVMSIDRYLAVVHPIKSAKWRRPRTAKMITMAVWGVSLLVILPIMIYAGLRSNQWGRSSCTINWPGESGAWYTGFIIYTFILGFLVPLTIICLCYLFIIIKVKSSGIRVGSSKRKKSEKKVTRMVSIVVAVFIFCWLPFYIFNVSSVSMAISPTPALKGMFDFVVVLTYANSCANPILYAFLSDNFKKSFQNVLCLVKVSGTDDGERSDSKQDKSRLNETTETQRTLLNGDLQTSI

SMILES	pKD [1]	pKD [2]	pKD [3]	pKD [4]	pKD [5]
CC(=O)N[C@H](CC(=O)N[C@@H](CCCCN)CC(=O)N[C@H](CC(=O)N[C@H](CC(N)=O)Cc1ccccc1)Cc1c[nH]c2ccccc12)[C@@H](C)O	< 4	< 4	< 5	< 4	< 4
C[C@@H](O)[C@H](CO)NC(=O)[C@@H]1CSSC[C@H](NC(=O)[C@H](N)Cc2ccccc2)C(=O)N[C@@H](Cc2ccccc2)C(=O)N[C@H](Cc2c[nH]c3ccccc23)C(=O)N[C@@H](CCCCN)C(=O)N[C@@H]([C@@H](C)O)C(=O)N1 (H-[dF]CF[dW]KTC-{Threoninol(2S,3R)}; disulfide 2-7)	–	–	8.6	–	–
CC(=O)N[C@H](C(=O)N[C@@H](CCCCN)C(=O)N[C@@H](Cc1c[nH]c2ccccc12)C(=O)N[C@@H](Cc1ccccc1)C(N)=O)[C@@H](C)O (Ac-TKWF-NH2)	< 4	< 4	< 5	< 5	< 4
CC(=O)N[C@H](CC(=O)NC[C@H](CCCCN)C(=O)N[C@H](CC(=O)N[C@H](CC(N)=O)Cc1ccccc1)Cc1c[nH]c2ccccc12)[C@@H](C)O	< 5	4.88	< 5	7.08	< 5
